The target of assay [1] is T1, Matrix metalloproteinase-9 (Homo sapiens, UniProt P14780). The experiment in a line: Inhibition of human full length MMP9 using Mca-Pro-Leu-Gly-Leu-Dap(Dnp)-Ala-Arg-NH2 as substrate at 10 uM incubated for 2 hrs prior to testing measured for 15 mins by fluorometric analysis relative to control. The method in brief: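 MMP9 (3 nM) preincubated 2 h with inhibitor. Substrate hydrolysis was then followed for 15 min, ex 328/em 393 nm, in 50 mM HEPES pH 7.5, 150 mM NaCl, 5 mM CaCl2, 0.01% Brij-35 and 1% DMSO. Single-concentration screen gave % inhibition. […] Both were means of three experiments.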

The target in assay [2] is T2, Aminopeptidase N (Sus scrofa) (UniProt P15145).
T2 sequence (whole entry): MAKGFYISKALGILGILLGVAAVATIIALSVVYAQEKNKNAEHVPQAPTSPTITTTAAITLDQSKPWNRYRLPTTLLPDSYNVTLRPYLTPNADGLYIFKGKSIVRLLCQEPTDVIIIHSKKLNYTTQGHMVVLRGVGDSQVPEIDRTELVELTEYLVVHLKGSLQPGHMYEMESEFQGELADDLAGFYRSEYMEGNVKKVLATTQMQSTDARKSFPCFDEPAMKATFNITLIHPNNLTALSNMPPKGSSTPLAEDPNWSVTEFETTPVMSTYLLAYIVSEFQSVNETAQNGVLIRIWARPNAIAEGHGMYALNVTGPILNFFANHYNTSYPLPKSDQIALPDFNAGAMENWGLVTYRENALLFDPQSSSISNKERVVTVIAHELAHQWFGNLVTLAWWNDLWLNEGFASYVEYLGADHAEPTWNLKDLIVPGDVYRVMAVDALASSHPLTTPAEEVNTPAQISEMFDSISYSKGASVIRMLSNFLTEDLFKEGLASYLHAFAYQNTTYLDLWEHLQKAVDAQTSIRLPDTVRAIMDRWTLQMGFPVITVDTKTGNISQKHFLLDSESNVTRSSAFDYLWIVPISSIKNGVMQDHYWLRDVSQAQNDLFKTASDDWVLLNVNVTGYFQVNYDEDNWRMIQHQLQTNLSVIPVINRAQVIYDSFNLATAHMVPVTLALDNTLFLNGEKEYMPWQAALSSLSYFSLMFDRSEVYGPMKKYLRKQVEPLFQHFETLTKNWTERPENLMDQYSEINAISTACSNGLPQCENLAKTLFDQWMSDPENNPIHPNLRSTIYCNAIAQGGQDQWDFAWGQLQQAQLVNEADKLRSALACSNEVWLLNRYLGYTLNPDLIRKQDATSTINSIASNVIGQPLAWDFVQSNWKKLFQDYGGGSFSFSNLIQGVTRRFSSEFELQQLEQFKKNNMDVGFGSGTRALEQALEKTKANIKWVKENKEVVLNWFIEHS
Kind of assay: Inhibition of porcine kidney microsomal APN using L-Leu-para-nitroanilide as substrate at 10 uM incubated for 2 hrs prior to substrate addition measured after 30 mins by plate reader analysis relative to control. In short, it runs like this: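 Porcine kidney microsomal aminopeptidase and inhibitors in 50 mM PBS pH 7.2, preincubated 2 h at 37 °C. L-Leu-p-nitroanilide substrate then added and incubated 30 min at 37 °C. Hydrolysis followed as absorbance change at 405 nm. Single-concentration % inhibition, mean of three experiments.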

The target in assay [3] is Histone deacetylase (HDAC1 and HDAC2) (Homo sapiens) (UniProt Q13547+Q92769). The experiment in a line: Inhibition of HDAC1/2 in human HeLa cells using Boc-Lys (acetyl)-AMC as substrate at 10 uM incubated for 2 hrs prior to substrate addition measured after 30 mins by fluorescence assay relative to control. The assay is classed as cell-based. The method in brief: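 HeLa nuclear extract (mainly HDAC1 and HDAC2) as enzyme source in 15 mM Tris–HCl pH 8.0 at 37 °C. Enzyme added to compound solutions, then Boc-Lys(acetyl)-AMC substrate and a further 30 min incubation. Developer containing trypsin and TSA added; fluorescence read 20 min later at 390/460 nm. Single-concentration % inhibition, mean of three experiments.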

Assay [4] has as its target 72 kDa type IV collagenase (Homo sapiens, UniProt P08253). The experiment in a line: Inhibition of human full length MMP2 using Mca-Pro-Leu-Gly-Leu-Dap(Dnp)-Ala-Arg-NH2 as substrate incubated for 2 hrs prior to testing measured for 15 mins by fluorometric analysis.
Assay [5] deals with T1, Matrix metalloproteinase-9. The experiment in a line: Inhibition of human full length MMP9 using Mca-Pro-Leu-Gly-Leu-Dap(Dnp)-Ala-Arg-NH2 as substrate incubated for 2 hrs prior to testing measured for 15 mins by fluorometric analysis.

The inhibition is the percentage by which the read-out fell short of the control. As usually defined, the IC50 is the point on the concentration scale where inhibition reaches its midpoint. A lower IC50 goes with greater potency in that assay.

Structures are written as SMILES. Activity calls are given as the source filed them. The calls are words filed in the database; no cut-off is given here.

Chain of Histone deacetylase (HDAC1 and HDAC2) (Homo sapiens) (Q13547 whole entry, looked up): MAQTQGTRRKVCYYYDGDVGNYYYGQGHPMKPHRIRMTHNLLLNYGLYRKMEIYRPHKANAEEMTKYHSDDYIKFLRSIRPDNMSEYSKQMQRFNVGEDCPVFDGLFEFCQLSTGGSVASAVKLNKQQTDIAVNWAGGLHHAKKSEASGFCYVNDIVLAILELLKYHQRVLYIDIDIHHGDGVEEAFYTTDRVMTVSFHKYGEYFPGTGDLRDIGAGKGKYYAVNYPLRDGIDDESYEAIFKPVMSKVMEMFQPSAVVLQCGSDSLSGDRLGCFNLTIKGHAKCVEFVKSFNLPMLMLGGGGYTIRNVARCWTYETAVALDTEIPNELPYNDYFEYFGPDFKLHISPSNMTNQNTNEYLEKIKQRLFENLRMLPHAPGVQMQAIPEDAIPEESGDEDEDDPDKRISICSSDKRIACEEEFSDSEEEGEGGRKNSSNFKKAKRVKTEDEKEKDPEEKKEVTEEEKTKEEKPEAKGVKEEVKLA
Chain of Histone deacetylase (HDAC1 and HDAC2) (Homo sapiens) (Q92769 whole entry, looked up): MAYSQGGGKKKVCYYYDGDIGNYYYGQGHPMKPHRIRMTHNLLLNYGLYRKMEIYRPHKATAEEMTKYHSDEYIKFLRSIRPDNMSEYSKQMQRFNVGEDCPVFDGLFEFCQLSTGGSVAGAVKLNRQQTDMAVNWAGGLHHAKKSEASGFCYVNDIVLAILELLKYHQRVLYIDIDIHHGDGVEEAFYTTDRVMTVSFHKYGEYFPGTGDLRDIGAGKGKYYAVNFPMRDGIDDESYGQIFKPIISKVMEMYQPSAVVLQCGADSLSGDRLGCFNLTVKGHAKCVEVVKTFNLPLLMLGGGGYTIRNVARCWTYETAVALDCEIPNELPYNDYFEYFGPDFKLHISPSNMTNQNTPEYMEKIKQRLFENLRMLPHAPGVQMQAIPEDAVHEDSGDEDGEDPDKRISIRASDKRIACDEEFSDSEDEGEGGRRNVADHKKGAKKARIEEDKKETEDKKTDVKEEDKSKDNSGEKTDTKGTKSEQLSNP
T1 sequence (P14780 whole entry): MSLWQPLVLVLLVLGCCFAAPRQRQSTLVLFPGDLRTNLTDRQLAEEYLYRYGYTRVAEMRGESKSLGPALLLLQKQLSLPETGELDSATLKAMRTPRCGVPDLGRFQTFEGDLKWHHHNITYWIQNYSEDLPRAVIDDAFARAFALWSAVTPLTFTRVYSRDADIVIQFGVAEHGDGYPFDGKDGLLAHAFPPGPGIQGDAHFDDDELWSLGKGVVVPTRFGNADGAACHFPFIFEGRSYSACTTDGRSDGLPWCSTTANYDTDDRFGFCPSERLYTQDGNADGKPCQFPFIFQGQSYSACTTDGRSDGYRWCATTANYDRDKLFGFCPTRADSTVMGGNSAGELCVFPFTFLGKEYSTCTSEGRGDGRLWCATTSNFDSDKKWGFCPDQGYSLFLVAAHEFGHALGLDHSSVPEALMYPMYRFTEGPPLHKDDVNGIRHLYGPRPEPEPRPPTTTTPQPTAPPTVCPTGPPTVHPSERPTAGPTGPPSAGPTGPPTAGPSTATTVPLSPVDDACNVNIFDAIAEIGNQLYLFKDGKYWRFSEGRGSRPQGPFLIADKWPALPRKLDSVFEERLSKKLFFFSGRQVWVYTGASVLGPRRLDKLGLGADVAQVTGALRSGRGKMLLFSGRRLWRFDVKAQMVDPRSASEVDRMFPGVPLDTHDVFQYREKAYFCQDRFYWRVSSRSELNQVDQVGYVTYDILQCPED
Chain of 72 kDa type IV collagenase (P08253 whole entry): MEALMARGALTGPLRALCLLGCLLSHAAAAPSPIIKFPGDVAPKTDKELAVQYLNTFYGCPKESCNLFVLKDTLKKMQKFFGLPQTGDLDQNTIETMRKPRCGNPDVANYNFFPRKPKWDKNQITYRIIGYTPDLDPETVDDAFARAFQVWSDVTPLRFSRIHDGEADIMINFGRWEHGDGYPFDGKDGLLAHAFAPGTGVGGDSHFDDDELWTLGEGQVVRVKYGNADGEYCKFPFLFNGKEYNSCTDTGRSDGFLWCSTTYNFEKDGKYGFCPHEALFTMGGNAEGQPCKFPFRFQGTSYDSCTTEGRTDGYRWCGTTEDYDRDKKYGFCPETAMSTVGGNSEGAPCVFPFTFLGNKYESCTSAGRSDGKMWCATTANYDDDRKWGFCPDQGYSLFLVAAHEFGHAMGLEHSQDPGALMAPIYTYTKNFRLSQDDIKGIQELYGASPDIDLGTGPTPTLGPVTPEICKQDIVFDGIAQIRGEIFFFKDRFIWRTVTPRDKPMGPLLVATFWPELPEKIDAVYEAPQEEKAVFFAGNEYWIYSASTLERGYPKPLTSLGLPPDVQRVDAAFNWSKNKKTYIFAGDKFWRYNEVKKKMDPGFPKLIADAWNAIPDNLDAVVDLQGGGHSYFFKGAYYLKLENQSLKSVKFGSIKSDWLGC

For the molecule `Nc1ccc(Oc2ccc(S(=O)(=O)C[C@H]3CS3)cc2)cc1`, the inhibition in assay [1] turned out to be 97.4%. In addition, the inhibition entry in assay [2] and in assay [3] was “inactive” each time.
In assay [1], `CC(=O)Nc1ccc(Oc2ccc(S(=O)(=O)C[C@H]3CS3)cc2)cc1` registered an inhibition of 96.2%. The inhibition entry in assay [2] and in assay [3] was “inactive” each time.
Regarding `Nc1ccc(Oc2ccc(S(=O)(=O)CC3CS3)cc2)cc1` (racemic), the inhibition in assay [1] is 96.7%. The inhibition entry in assay [2] and in assay [3] was “inactive” throughout.
In assay [1], `CC(=O)Nc1ccc(Oc2ccc(S(=O)(=O)CC3CS3)cc2)cc1` (racemic) registered an inhibition of 97.2%. Also, the inhibition entry in assay [2] and in assay [3] was “inactive” each time.
Take `CC(=O)Nc1ccc(Oc2ccc([S+]([O-])C[C@H]3CS3)cc2)cc1` (single isomer, unassigned): the inhibition in assay [1] was 24.8%. The inhibition result in assay [2] and in assay [3] was “inactive” in each case.
Take `CC(=O)Nc1ccc(Oc2ccc([S@@+]([O-])C[C@@H]3CS3)cc2)cc1`: in assay [1], the inhibition came to 23.7%. Besides, the inhibition result in assay [2] and in assay [3] was “inactive” each time.
Molecule `CC(=O)Nc1ccc(Oc2ccc([S@@+]([O-])C[C@H]3CS3)cc2)cc1` showed an inhibition in assay [1] of 34.4%. Moreover, the inhibition entry in assay [2] and in assay [3] was “inactive” in each case.
With `Nc1ccc(Oc2ccc(S(=O)(=O)C[C@@H]3CS3)cc2)cc1`, the inhibition in assay [1] is 98.3%. Further, the inhibition result in assay [2] and in assay [3] was “inactive” throughout.
In assay [1], `CC(=O)Nc1ccc(Oc2ccc([S+]([O-])C[C@@H]3CS3)cc2)cc1` (single isomer, unassigned) registered an inhibition of 3.4%. Also, the inhibition entry in assay [2] and in assay [3] was “inactive” throughout.
As to `COc1ccc(S(=O)(=O)N(CC(=O)NO)CC(C)C)cc1`, the IC50 in assay [4] turned out to be 2 nM; in assay [5], 5.9 nM. Further, in assay [1], the inhibition turned out to be 100%.
As for `CC(=O)Nc1ccc(Oc2ccc(S(=O)(=O)C[C@@H]3CS3)cc2)cc1`, the inhibition in assay [1] turned out to be 91.1%. Also, the inhibition entry in assay [2] and in assay [3] was “inactive” throughout.

For the origin of these results see ChEMBL document CHEMBL3616458, “Synthesis of chiral ND-322, ND-364 and ND-364 derivatives as selective inhibitors of human gelatinase” (Bioorg Med Chem, 2015).
